Measured values as given in ChEMBL document CHEMBL1153722, “Design, synthesis, and characterization of peptide-based rab geranylgeranyl transferase inhibitors” (J Med Chem, 2009).

Species on record: Rattus norvegicus
Assay: Inhibition of rat recombinant Rab geranylgeranyltransferase at 100 uM in presence of canine Rab7 and rat REP1 NBD-FPP based continuous fluorimetric assay
How it was run: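 Continuous fluorometric assay in 96/384-well format: 3 μM Rab7, 3 μM REP1, 9 μM NBD-FPP and 400 nM RabGGTase, with or without inhibitor. […] IC50 was calculated from three independent measurements.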

SMILES	inhibition [%]
COC(=O)CNC(=O)[C@H](CO)NC(=O)[C@H](Cc1ccccc1)NC(=O)C1COC(c2ccccc2)=N1 (some centres undefined)	114
CCCCCCCCCCOc1ccc(C(=O)N[C@@H](Cc2c[nH]c3ccccc23)C(=O)N[C@@H](Cc2c[nH]cn2)C(=O)N[C@@H](Cc2c[nH]cn2)C(=O)OC)cc1	56
C=CCOC(=O)[C@H](Cc1cn(C(c2ccccc2)(c2ccccc2)c2ccccc2)cn1)NC(=O)[C@H](Cc1ccccc1)NC(=O)CNC(=O)c1csc(-c2cccs2)n1	136
C[C@H](NC(=O)/C=C/c1ccc(F)cc1)C(=O)NCC(=O)N[C@@H](Cc1ccc(O)cc1)C(=O)NC1CCCCC1	11
CC(C)C[C@H](NC(=O)/C=C/c1ccccc1)C(=O)N[C@@H](Cc1ccccc1)C(=O)N[C@@H](Cc1ccccc1)C(=O)NC1CCCCC1	-4
CCCCCCCCCCOc1ccc(C(=O)N[C@@H](Cc2c[nH]cn2)C(=O)N[C@@H](Cc2c[nH]cn2)C(=O)N[C@@H](CO)C(=O)OCCN)cc1	70
CCCCCCCCCCCOc1ccc(C(=O)N[C@@H](Cc2ccc(O)cc2)C(=O)N[C@@H](Cc2ccc(O)cc2)C(=O)N[C@@H](Cc2ccc(O)cc2)C(=O)NC2CCCCC2)cc1	91
C=CCCCCCCCCCOC(=O)[C@H](CC(C)C)NC(=O)[C@H](COC(C)(C)C)NC(=O)[C@H](Cc1ccccc1)NC(=O)CCc1ccccc1	108
CCCCCCCCCCCOc1ccc(C(=O)N[C@@H](Cc2ccc(O)cc2)C(=O)N[C@@H](Cc2ccc(O)cc2)C(=O)N[C@@H](Cc2ccc(O)cc2)C(=O)Nc2ccccn2)cc1	72
CCCCCCCCCCCC(=O)N[C@@H](Cc1ccc(O)cc1)C(=O)N[C@@H](Cc1c[nH]cn1)C(=O)N[C@@H](Cc1ccc(O)cc1)C(=O)Nc1ccccc1N	42
CCCCCCCCCCCOc1ccc(C(=O)N[C@@H](Cc2c[nH]cn2)C(=O)N[C@@H](Cc2ccc(O)cc2)C(=O)N[C@@H](Cc2ccccc2)C(=O)N(C)OC)cc1	65

Continued, values first:

inhibition [%]	SMILES
106	CC[C@H](C)[C@H](NC(=O)c1ccc(-c2ccccc2)cc1)C(=O)N[C@@H](C(=O)N[C@@H](CCC(N)=O)C(=O)Nc1cccc(Br)n1)C(C)C
98	COC(=O)[C@H](CO)NC(=O)[C@H](Cc1ccccc1)NC(=O)[C@H](CO)NC(=O)/C=C/c1ccc(F)cc1
78	C[C@@H](O)[C@H](NC(=O)/C=C/c1ccccc1)C(=O)N[C@@H](Cc1ccccc1)C(=O)N[C@@H](CCC(N)=O)C(N)=O
96	C[C@H](NC(=O)[C@@H](NC(=O)c1ccc(-c2ccccc2)cc1)[C@@H](C)O)C(=O)N[C@@H](CCC(N)=O)C(=O)NNc1ccccc1
57	COC(=O)[C@H](CC(C)C)NC(=O)[C@H](CO)NC(=O)[C@H](Cc1ccccc1)NC(=O)/C=C/c1ccc(F)cc1
106	CCCCCCCCCCCCCC(=O)OC[C@H](NC(=O)CNC(=O)[C@H](COC(=O)CCCCCCCCCCCCC)NC(=O)c1coc(-c2ccccc2)n1)C(=O)O
124	O=C(CNC(=O)[C@H](Cc1ccccc1)NC(=O)c1csc(-c2cccs2)n1)N[C@@H](CO)C(=O)Nc1nccs1
101	CCCCCCCCCCCOc1ccc(C(=O)N[C@@H](Cc2ccc(O)cc2)C(=O)N[C@@H](Cc2ccc(O)cc2)C(=O)N[C@@H](Cc2ccc(O)cc2)C(=O)Nc2ccc(F)cc2F)cc1
97	CCCCCCCCCCC(=O)N[C@@H](Cc1c[nH]cn1)C(=O)N[C@@H](Cc1cnc[nH]1)C(=O)N[C@@H](Cc1ccc(O)cc1)C(=O)OCCN
66	O=C(CNC(=O)[C@H](Cc1c[nH]cn1)NC(=O)OCc1ccccc1)N[C@@H](Cc1ccc(O)cc1)C(=O)c1nc2ccccc2[nH]1
57	COC(=O)[C@H](CC(C)C)NC(=O)[C@H](COC(C)(C)C)NC(=O)[C@H](Cc1ccccc1)NC(=O)/C=C/c1ccc(F)cc1
123	COC(=O)[C@H](CO)NC(=O)CNC(=O)[C@H](Cc1ccccc1)NC(=O)c1csc(-c2cccs2)n1
76	CCCCCCCCCCC(=O)N[C@@H](Cc1c[nH]cn1)C(=O)N[C@@H](Cc1ccccc1)C(=O)N[C@@H](Cc1ccc(O)cc1)C(=O)N(C)OC
